The values below come from ChEMBL document CHEMBL4390674, “Defining Structure-Functional Selectivity Relationships (SFSR) for a Class of Non-Catechol Dopamine D1 Receptor Agonists” (J Med Chem, 2019).

Test [1] deals with T1, D(1A) dopamine receptor (Homo sapiens, UniProt P21728). As to the kind of experiment: Bias factor, transduction co-efficient for agonist activity at recombinant human D1 receptor expressed in HEK29T cells assessed as induction of stimulatory G-protein-mediated cAMP accumulation to agonist activity at recombinant C-terminal RLuc8-fused human D1 receptor expressed in HEK29T cells co-expressing N-terminal Venus-tagged beta-arrestin2 assessed as increase in beta-arrestin2 recruitment. It is filed as functional, cell-based. In short, it runs like this: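 Dopamine as full-agonist reference; transduction coefficients log(τ/KA) for Gs-cAMP (GloSensor) and β-arrestin2 (BRET) computed relative to dopamine and averaged across experiments; bias factor derived by Kenakin method from the difference between Gs and β-arrestin2 coefficients.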
Background: Changes in cAMP serve as a functional read-out for many G protein-coupled receptors.

Test [2] deals with T1, D(1A) dopamine receptor. Kind of test: Agonist activity at recombinant human D1 receptor expressed in HEK29T cells assessed as induction of stimulatory G-protein-mediated cAMP accumulation measured after 15 mins by Glosensor-based FLIPR assay. The test is classed as functional, cell-based. In short, it runs like this:
(§1)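 GloSensor-22F cAMP biosensor in HEK293T cells co-expressing human D1, seeded in DMEM + 1% dialyzed FBS; next day GloSensor reagent equilibrated ≥15 min at room temperature in HBSS/20 mM HEPES pH 7.4, then drug added in HBSS/HEPES/0.1% BSA/0.01% ascorbic acid. Luminescence read after 15 min; normalized to dopamine maximum (100%); sigmoidal fit; maximum tested 10⁻⁴ M; ≥3 experiments in triplicate.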

Test [3] has as its target T1, D(1A) dopamine receptor. Kind of test: Agonist activity at recombinant human D1 receptor expressed in HEK29T cells assessed as induction of stimulatory G-protein-mediated cAMP accumulation measured after 15 mins by Glosensor-based FLIPR assay relative to dopamine. The test is classed as functional, cell-based. In short, it runs like this: as §1
Test [4] has as its target T1, D(1A) dopamine receptor. As to the kind of experiment: Agonist activity at recombinant C-terminal RLuc8-fused human D1 receptor expressed in HEK29T cells co-expressing N-terminal Venus-tagged beta-arrestin2 assessed as increase in beta-arrestin2 recruitment measured after 15 mins in presence of coelenterazine H by BRET assay relative to dopamine. It is filed as cell-based. A general note: Arrestin recruitment assays detect the binding of arrestin to an activated receptor.

In test [5] the target is T1, D(1A) dopamine receptor. Kind of test: Agonist activity at recombinant C-terminal RLuc8-fused human D1 receptor expressed in HEK29T cells co-expressing N-terminal Venus-tagged beta-arrestin2 assessed as increase in beta-arrestin2 recruitment measured after 15 mins in presence of coelenterazine H by BRET assay. The test is classed as cell-based. The settings on record: read-out: EC50.

Test [6] deals with T1, D(1A) dopamine receptor. As to the kind of experiment: Agonist activity at recombinant C-terminal RLuc8-fused human D1 receptor expressed in HEK29T cells co-expressing N-terminal Venus-tagged beta-arrestin2 assessed as increase in beta-arrestin2 recruitment at 10^-4M measured after 15 mins in presence of coelenterazine H by BRET assay relative to dopamine. The test is classed as cell-based.

The target of test [7] is T1, D(1A) dopamine receptor. As to the kind of experiment: Agonist activity at recombinant C-terminal RLuc8-fused human D1 receptor expressed in HEK29T cells co-expressing N-terminal Venus-tagged beta-arrestin2 assessed as increase in beta-arrestin2 recruitment at 10^-4M measured after 15 mins in presence of coelenterazine H by BRET assay. It is filed as cell-based.

The source made the active and inactive calls. The rule behind the calls is not given here.

T1 sequence (P21728 whole entry, the tested form may be a part): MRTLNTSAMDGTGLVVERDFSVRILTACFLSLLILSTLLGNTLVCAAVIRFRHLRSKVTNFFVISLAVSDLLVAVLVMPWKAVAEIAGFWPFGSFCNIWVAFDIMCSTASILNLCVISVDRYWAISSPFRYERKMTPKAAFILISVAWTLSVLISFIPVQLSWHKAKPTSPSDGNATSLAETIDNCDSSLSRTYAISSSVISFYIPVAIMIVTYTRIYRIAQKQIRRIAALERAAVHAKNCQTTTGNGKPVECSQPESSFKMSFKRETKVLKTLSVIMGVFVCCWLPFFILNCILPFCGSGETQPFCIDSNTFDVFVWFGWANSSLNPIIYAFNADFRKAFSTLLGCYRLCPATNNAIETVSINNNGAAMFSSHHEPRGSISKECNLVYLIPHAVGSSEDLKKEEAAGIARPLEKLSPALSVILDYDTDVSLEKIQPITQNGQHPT

The term EC50 denotes the concentration at which the effect is half-maximal. Usually Emax stands for the size of the effect at its maximum, as opposed to the concentration needed. As to `Cc1ncc2nccn2c1-c1ccc(Oc2nccc3occc23)cc1N`, the fold change (FC) in test [1] worked out at 2.7. Also, the EC50 in test [2] came to 1.3 nM; in test [5], 210 nM. Moreover, the Emax in test [3] was 104%; in test [4], 81%.
In the case of `Cc1cc(Oc2nccn3ccnc23)ccc1-c1c(C)ncc2nccn12`, the EC50 in test [2] stood at 260 nM. Further, the Emax result in test [6] was “inactive”. Further, the Emax in test [3] is 85%. The result in test [7] was inactive.
As for `Fc1cc(-c2cccc3nccn23)cc(F)c1Oc1nccc2occc12`, the EC50 in test [2] was 190 nM; in test [5] it was > 10000 nM. The Emax in test [3] turned out to be 57%.
For `Cc1cc(Oc2nccc3occc23)ccc1-c1cc(N)cnc1C`, the fold change (FC) in test [1] worked out at 1.2. The 50% effective concentration (EC50) in test [2] turned out to be 13 nM; in test [5], 1100 nM. The Emax in test [3] was determined as 67%; in test [4], 64%.
For the molecule `COc1ccc(-c2ccc(Oc3nccc4occc34)cc2C)c(C)n1`, the EC50 in test [2] was 77 nM; in test [5] it was > 10000 nM. Besides, in test [3], the Emax amounted to 80%.
As to `Cc1cc(Oc2nccc3occc23)ccc1-c1ccc(C#N)cn1`, the EC50 in test [2] was > 10000 nM. The Emax result in test [6] was “inactive”. Moreover, in test [7], the result was inactive.
On to `Cc1cc(Oc2nccc(O)c2C)ccc1-c1c(C)ncc2nccn12`, for which, in test [2], the EC50 was 160 nM. Further, the Emax result in test [6] is “inactive”. Also, the Emax in test [3] is 34%. The outcome in test [7] was inactive.
With `Oc1cc2c(cc1O)[C@H]1c3ccccc3CN[C@@H]1CC2` (racemic), in test [1], the fold change (FC) is 7.5.
Regarding `Cc1cc(Oc2nccc3occ(C4CC4)c23)ccc1-c1c(C)ncc2nccn12`, the EC50 in test [2] stood at 62 nM. Also, the Emax result in test [6] was “inactive”. Further, the Emax in test [3] was 67%. Moreover, the result in test [7] was inactive.
Turning to `Cc1ncc2nccn2c1-c1ccc(Oc2nccc3occc23)c(C)c1C`, in test [2], the EC50 was 55 nM. For the same molecule, in test [6], the Emax result was “inactive”. The Emax in test [3] turned out to be 54%. Moreover, the result in test [7] was inactive.
With `FC(F)(F)c1cc(Oc2nccn3ccnc23)ccc1-c1cccc2nccn12`, the EC50 in test [2] was determined as 180 nM. For the same molecule, the Emax entry in test [6] was “inactive”. Moreover, the Emax in test [3] is 54%. Besides, the result in test [7] was inactive.
Consider `Cc1cc(N(c2nccc3occc23)C(C)C)ccc1-c1c(C)ncc2nccn12`, for which, in test [2], the EC50 is 100 nM. For the same molecule, the Emax entry in test [6] was “inactive”. Also, in test [3], the Emax is 67%. In test [7], the outcome was inactive.
On to `Cc1cc(Oc2nccc3occc23)ccc1-c1cccc2nccn12`, for which the fold change (FC) in test [1] was 1.3. For the same molecule, the EC50 in test [2] came to 2.7 nM; in test [5], 180 nM. The values for the Emax in test [3] and in test [4] were 95% and 63%, respectively.
As for `Cc1cc(Oc2nccn3cccc23)ccc1-c1c(C)ncc2nccn12`, the fold change (FC) in test [1] came out at 15. In addition, the Emax in test [3] was determined as 83%; in test [4] it was 59%.
For `Cc1cc(N(CC2CC2)c2nccc3occc23)ccc1-c1c(C)ncc2nccn12`, the 50% effective concentration (EC50) in test [2] worked out at 320 nM. Moreover, in test [6], the Emax result was “inactive”. In addition, in test [3], the Emax turned out to be 78%. In test [7], the result was inactive.
Consider `Cc1cc(Oc2nccc3occc23)ccc1-c1nc(N)cnc1C`, for which the values for the EC50 in test [2] and in test [5] were 22 nM and > 10000 nM, respectively. Also, the Emax in test [3] was 91%.
Consider `FC(F)(F)c1cc(Oc2nccc3occ(C4CC4)c23)ccc1-c1cccc2nccn12`, for which the EC50 in test [2] came out at 770 nM. In addition, in test [6], the Emax entry was “inactive”. For the same molecule, the Emax in test [3] was 83%. Besides, in test [7], the result was inactive.
Turning to `Cc1cc(-c2c(C)ncc3nccn23)ccc1Oc1nccc2occc12`, the EC50 in test [2] worked out at 610 nM. Further, in test [6], the Emax entry was “inactive”. Also, in test [3], the Emax turned out to be 62%. The outcome in test [7] was inactive.
For the molecule `FC(F)(F)c1cc(Oc2ccccn2)ccc1-c1cccc2nccn12`, the EC50 in test [2] was 270 nM. In addition, the Emax result in test [6] was “inactive”. Besides, in test [3], the maximal effect (Emax) was 65%. In addition, the result in test [7] was inactive.
On to `Cc1cc(-c2cccc3nccn23)ccc1Oc1nccc2occc12`, for which the EC50 in test [2] was 530 nM. In addition, in test [6], the Emax result is “inactive”. Also, the Emax in test [3] amounted to 29%. Also, in test [7], the outcome was inactive.
In the case of `Cc1cc(Nc2nccc3occc23)ccc1-c1c(C)ncc2nccn12`, the EC50 in test [2] was 16 nM; in test [5], > 10000 nM. In addition, the Emax in test [3] is 98%.
On to `Cc1cc(Oc2nccc3occc23)ccc1-c1c(C)cnnc1C`, for which, in test [2], the EC50 turned out to be 1.2 nM. Besides, the Emax result in test [6] was “inactive”. The Emax in test [3] was 61%. For the same molecule, the outcome in test [7] was inactive.
Regarding `Cc1cc(N(c2nccc3occc23)C2CCCC2)ccc1-c1c(C)ncc2nccn12`, the EC50 in test [2] was 1100 nM; in test [5], > 10000 nM. In addition, the Emax in test [3] is 68%.
On to `Cc1cc(Oc2nccc3ccccc23)ccc1-c1c(C)ncc2nccn12`, for which the EC50 is 15 nM in test [2] and > 10000 nM in test [5]. Further, in test [3], the Emax was 82%.
In the case of `CCN(c1ccc(-c2c(C)ncc3nccn23)c(C)c1)c1nccc2occc12`, the half-maximal effective concentration (EC50) in test [2] was 36 nM. For the same molecule, the Emax entry in test [6] was “inactive”. Further, the Emax in test [3] worked out at 80%. Also, in test [7], the result was inactive.
Take `Cc1ncc2nccn2c1-c1cc(F)c(Oc2nccc3occc23)c(F)c1`: the half-maximal effective concentration (EC50) in test [2] stood at 140 nM. The Emax result in test [6] was “inactive”. For the same molecule, the Emax in test [3] came out at 66%. Also, in test [7], the outcome was inactive.
`Cc1cc(Oc2nccc3ccsc23)ccc1-c1c(C)ncc2nccn12`: the fold change (FC) in test [1] turned out to be 1.9. Moreover, the concentration giving a half-maximal response (EC50) in test [2] worked out at 0.23 nM; in test [5] it was 22 nM. Besides, the Emax in test [3] came out at 100%; in test [4], 63%.
Take `Cc1cc(Oc2ncccc2Br)ccc1-c1c(C)ncc2nccn12`: the EC50 in test [2] was > 10000 nM. The Emax entry in test [6] is “inactive”. In addition, the result in test [7] was inactive.
With `Cc1c(Oc2nccc3occc23)ccc(-c2cccc3nccn23)c1C`, in test [2], the EC50 amounted to 110 nM. In test [6], the Emax entry is “inactive”. Moreover, in test [3], the Emax is 30%. The outcome in test [7] was inactive.
For `FC(F)(F)c1cc(Oc2nccn3cccc23)ccc1-c1cccc2nccn12`, the EC50 in test [2] was found to be 7.8 nM. The Emax result in test [6] was “inactive”. In addition, in test [3], the Emax was 78%. The result in test [7] was inactive.
Regarding `Cc1cc(Oc2cc(N3CCCCC3)ccn2)ccc1-c1c(C)ncc2nccn12`, the EC50 in test [2] was determined as 640 nM. Also, the Emax entry in test [6] is “inactive”. In addition, the Emax in test [3] was determined as 26%. The result in test [7] was inactive.
In the case of `CCOc1ncnc(C)c1-c1ccc(Oc2nccc3occc23)cc1C`, the values for the EC50 in test [2] and in test [5] were 12 nM and > 10000 nM, respectively. The Emax in test [3] was 67%.
With `Cc1cc(Oc2nccc3occc23)ccc1-c1cncc(C(N)=O)c1`, the EC50 in test [2] came out at 1300 nM. For the same molecule, the Emax entry in test [6] was “inactive”. In test [3], the Emax was found to be 59%. Also, the outcome in test [7] was inactive.
As for `FC(F)(F)c1cc(Oc2nccc3ccccc23)ccc1-c1cccc2nccn12`, the EC50 in test [2] worked out at 67 nM. For the same molecule, the Emax result in test [6] is “inactive”. Further, in test [3], the Emax is 61%. The result in test [7] was inactive.
On to `Cc1cc(N(C)c2nccc3occc23)ccc1-c1c(C)ncc2nccn12`, for which the 50% effective concentration (EC50) in test [2] was found to be 88 nM. Moreover, the Emax entry in test [6] is “inactive”. Moreover, the Emax in test [3] was 79%. The outcome in test [7] was inactive.
For `Cc1cc(Oc2ccccn2)ccc1-c1c(C)ncc2nccn12`, the EC50 was 120 nM in test [2] and > 10000 nM in test [5]. Also, the Emax in test [3] came to 83%.
Consider `COC(=O)c1cccn2c(-c3ccc(Oc4nccc5occc45)cc3C)cnc12`, for which the EC50 in test [2] was 1000 nM. In addition, the Emax result in test [6] was “inactive”. Besides, the Emax in test [3] turned out to be 44%. Further, the result in test [7] was inactive.
Consider `Cc1cc(Oc2nccc3[nH]ncc23)ccc1-c1c(C)ncc2nccn12`, for which the values for the EC50 in test [2] and in test [5] were 1.8 nM and > 10000 nM, respectively. For the same molecule, the Emax in test [3] was 104%.
Regarding `Cc1cc(Oc2cccc3occc23)ccc1-c1c(C)ncc2nccn12`, the EC50 in test [2] is 79 nM. In addition, in test [6], the Emax result was “inactive”. The maximum response (Emax) in test [3] stood at 69%. In test [7], the result was inactive.
